In ChEMBL document CHEMBL4325893, “Synthesis and antibacterial profiles of targeted triclosan derivatives” (2019):

How the values were obtained:
[1] = Antibacterial activity against Salmonella enterica subspecies enterica serotype Pullorum OCC 273 after 18 hrs; type: functional, Salmonella enterica subsp. enterica serovar Pullorum; settings: OCC 273, 18 h
Outline: (§1)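 Broth microdilution in Nutrient Broth No. 2; stocks in ethanol diluted to 0.01–128 µg/ml (triclosan) or 0.25–256 µg/ml (glycosides). Overnight 37 °C NB2 cultures diluted 1 in 10^4 in saline and added to the dilutions. Incubation at 37 °C with agitation, OD read every 15 min; MIC is the lowest concentration preventing any OD rise after 18 h.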

Escherichia coli [2] = experiment: Antibacterial activity against Escherichia coli ATCC 25922 after 18 hrs; type: functional; settings: ATCC 25922, 18 h; outline: as §1
Staphylococcus aureus [3] = experiment: Antibacterial activity against Staphylococcus aureus OCC 104 after 18 hrs; type: functional; settings: OCC 104, 18 h; outline: as §1
Enterococcus faecalis [4] = experiment: Antibacterial activity against Enterococcus faecalis ATCC 29212 after 18 hrs; type: functional; settings: ATCC 29212, 18 h; outline: as §1
[5] = system: Salmonella enterica subsp. enterica serovar Abony; experiment: Antibacterial activity against Salmonella enterica subspecies enterica serotype Abony NCTC 6017 after 18 hrs; type: functional; settings: NCTC 6017, 18 h; outline: as §1
Salmonella enteritidis = experiment: Antibacterial activity against Salmonella enterica subspecies enterica serotype Enteritidis 13076 after 18 hrs; type: functional, Salmonella enterica subsp. enterica serovar Enteritidis; settings: Salmonella enterica, 13076, 18 h; outline: as §1
Staphylococcus aureus [6] = experiment: Antibacterial activity against Staphylococcus aureus OCC 106 after 18 hrs; type: functional; settings: OCC 106, 18 h; outline: as §1
[7] = system: Staphylococcus epidermidis; experiment: Antibacterial activity against Staphylococcus epidermidis ATCC 14990 after 18 hrs; type: functional; settings: ATCC 14990, 18 h; outline: as §1
Staphylococcus aureus [8] = experiment: Antibacterial activity against Staphylococcus aureus ATCC 6538P after 18 hrs; type: functional; outline: as §1
Salmonella typhimurium = experiment: Antibacterial activity against Salmonella enterica subspecies enterica serotype typhimurium ATCC 14028 after 18 hrs; type: functional, Salmonella enterica subsp. enterica serovar Typhimurium; settings: ATCC 14028, 18 h; outline: as §1
Citrobacter freundii [9] = experiment: Antibacterial activity against Citrobacter freundii OCC 851 after 18 hrs; type: functional; settings: OCC 851, 18 h; outline: as §1
Bacillus cereus = experiment: Antibacterial activity against Bacillus cereus ATCC 14579 after 18 hrs; type: functional; settings: ATCC 14579, 18 h; outline: as §1
Hafnia alvei = experiment: Antibacterial activity against Hafnia alvei 13337 after 18 hrs; type: functional; settings: Hafnia alvei, 13337, 18 h; outline: as §1
Serratia marcescens = experiment: Antibacterial activity against Serratia marcescens OCC 217 after 18 hrs; type: functional; settings: OCC 217, 18 h; outline: as §1
[10] = system: Staphylococcus epidermidis; experiment: Antibacterial activity against Staphylococcus epidermidis 155 after 18 hrs; type: functional; settings: Staphylococcus epidermidis, 155, 18 h; outline: as §1
Klebsiella aerogenes [11] = experiment: Antibacterial activity against Klebsiella aerogenes NCTC 8167 after 18 hrs; type: functional; settings: NCTC 8167, 18 h; outline: as §1
Klebsiella pneumoniae [12] = experiment: Antibacterial activity against Klebsiella pneumoniae ATCC 13883 after 18 hrs; type: functional; settings: ATCC 13883, 18 h; outline: as §1
[13] = system: Staphylococcus epidermidis; experiment: Antibacterial activity against Staphylococcus epidermidis ATCC 12228 after 18 hrs; type: functional; settings: ATCC 12228, 18 h; outline: as §1
Escherichia coli [14] = experiment: Antibacterial activity against Escherichia coli ATCC 11775 after 18 hrs; type: functional; outline: as §1
Enterococcus faecium = experiment: Antibacterial activity against Enterococcus faecium ATCC 19434 after 18 hrs; type: functional; settings: ATCC 19434, 18 h; outline: as §1
Escherichia coli [15] = experiment: Antibacterial activity against Escherichia coli 700728 after 18 hrs; type: functional; settings: Escherichia coli, 700728, 18 h; outline: as §1
Staphylococcus aureus [16] = experiment: Antibacterial activity against Staphylococcus aureus ATCC 25923 after 18 hrs; type: functional; settings: ATCC 25923, 18 h; outline: as §1
Enterococcus faecalis [17] = experiment: Antibacterial activity against Enterococcus faecalis ATCC 33186 after 18 hrs; type: functional; settings: ATCC 33186, 18 h; outline: as §1
Escherichia coli [18] = experiment: Antibacterial activity against Escherichia coli ATCC 35218 after 18 hrs; type: functional; settings: ATCC 35218, 18 h; outline: as §1
Staphylococcus aureus [19] = experiment: Antibacterial activity against Staphylococcus aureus ATCC 9144 after 18 hrs; type: functional; settings: ATCC 9144, 18 h; outline: as §1
Proteus mirabilis = experiment: Antibacterial activity against Proteus mirabilis ATCC 12453 after 18 hrs; type: functional; settings: ATCC 12453, 18 h; outline: as §1
Staphylococcus aureus [20] = experiment: Antibacterial activity against Staphylococcus aureus ATCC 6538 after 18 hrs; type: functional; settings: ATCC 6538, 18 h; outline: as §1
[21] = Antibacterial activity against Enterobacter cloacae ATCC 13047 after 18 hrs; type: functional, Enterobacter cloacae subsp. cloacae; settings: ATCC 13047, 18 h; outline: as §1
[22] = Antibacterial activity against Salmonella enterica subspecies enterica serotype Infantis OCC 2133 after 18 hrs; type: functional, Salmonella enterica subsp. enterica serovar Infantis; settings: OCC 2133, 18 h; outline: as §1
[23] = Antibacterial activity against Salmonella enterica subspecies enterica serotype Dublin OCC 627 after 18 hrs; type: functional, Salmonella enterica subsp. enterica serovar Dublin; settings: OCC 627, 18 h; outline: as §1
[24] = system: Staphylococcus saprophyticus; experiment: Antibacterial activity against Staphylococcus saprophyticus ATCC 15305 after 18 hrs; type: functional; settings: ATCC 15305, 18 h
Outline: (§2)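 Broth microdilution in Nutrient Broth No. 2. Ethanol stocks were diluted in broth to 0.01–128 µg/ml for triclosan and 0.25–256 µg/ml for glycosides. Overnight 37°C NB2 cultures were diluted 1 in 10^4 in saline and added to the wells. Plates were incubated at 37°C with OD read every 15 min after agitation. MIC was the lowest concentration giving no OD increase at 18 h.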

[25] = Antibacterial activity against Salmonella enterica subspecies enterica serotype Nottingham NCTC 7832 after 18 hrs; type: functional, Salmonella enterica subsp. enterica serovar Nottingham; settings: NCTC 7832, 18 h; outline: as §1
Streptococcus pneumoniae [26] = experiment: Antibacterial activity against Streptococcus pneumoniae 6305 after 18 hrs; type: functional; settings: Streptococcus pneumoniae, 6305, 18 h; outline: as §2
Bacillus subtilis = experiment: Antibacterial activity against Bacillus subtilis NCTC 10073 after 18 hrs; type: functional; settings: NCTC 10073, 18 h; outline: as §1
Streptococcus agalactiae = experiment: Antibacterial activity against Streptococcus agalactiae OCC 182 after 18 hrs; type: functional; settings: OCC 182, 18 h; outline: as §2
Pseudomonas aeruginosa = experiment: Antibacterial activity against Pseudomonas aeruginosa ATCC 27853 after 18 hrs; type: functional; settings: ATCC 27853, 18 h; outline: as §1
[27] = system: Staphylococcus haemolyticus; experiment: Antibacterial activity against Staphylococcus haemolyticus OCC 2223 after 18 hrs; type: functional; settings: OCC 2223, 18 h; outline: as §2
Escherichia coli [28] = experiment: Antibacterial activity against Escherichia coli ATCC 10536 after 18 hrs; type: functional; settings: ATCC 10536, 18 h; outline: as §1
Klebsiella aerogenes [29] = experiment: Antibacterial activity against Enterobacter aerogenes ATCC 13048 after 18 hrs; type: functional; settings: ATCC 13048, 18 h; outline: as §1
Streptococcus viridans = experiment: Antibacterial activity against Streptococcus viridans OCC 234 after 18 hrs; type: functional; settings: OCC 234, 18 h; outline: as §2
Citrobacter freundii [30] = experiment: Antibacterial activity against Citrobacter freundii 8090 after 18 hrs; type: functional; settings: Citrobacter freundii, 8090, 18 h; outline: as §1
[31] = Antibacterial activity against Salmonella enterica subspecies enterica serotype Arizonae OCC 706 after 18 hrs; type: functional, Salmonella enterica subsp. enterica serovar Arizonae; settings: OCC 706, 18 h; outline: as §1
[32] = Antibacterial activity against Salmonella enterica subspecies enterica serotype Poona NCTC 4840 after 18 hrs; type: functional, Salmonella enterica subsp. enterica serovar Poona; settings: NCTC 4840, 18 h; outline: as §1
[33] = Antibacterial activity against Salmonella enterica subspecies enterica serotype Virchow NCTC 5742 after 18 hrs; type: functional, Salmonella enterica subsp. enterica serovar Virchow; settings: NCTC 5742, 18 h; outline: as §1
Aeromonas hydrophila = experiment: Antibacterial activity against Aeromonas hydrophila OCC 778 after 18 hrs; type: functional; settings: OCC 778, 18 h; outline: as §1
Streptococcus pyogenes = experiment: Antibacterial activity against Streptococcus pyogenes ATCC 19615 after 18 hrs; type: functional; settings: ATCC 19615, 18 h; outline: as §2
Escherichia coli [34] = experiment: Antibacterial activity against Escherichia coli NCTC 13216 after 18 hrs; type: functional; settings: NCTC 13216, 18 h; outline: as §1
[35] = Antibacterial activity against Salmonella enterica subspecies enterica serotype Indiana OCC 597 after 18 hrs; type: functional, Salmonella enterica subsp. enterica serovar Indiana; settings: OCC 597, 18 h; outline: as §1
Escherichia coli [36] = experiment: Antibacterial activity against Escherichia coli OCC 122 after 18 hrs; type: functional; settings: OCC 122, 18 h; outline: as §1
Proteus vulgaris = experiment: Antibacterial activity against Proteus vulgaris OCC 195 after 18 hrs; type: functional; settings: OCC 195, 18 h; outline: as §1
Cronobacter sakazakii = experiment: Antibacterial activity against Cronobacter sakazakii 29544 after 18 hrs; type: functional; settings: Cronobacter sakazakii, 29544, 18 h; outline: as §1
Staphylococcus aureus [37] = experiment: Antibacterial activity against Staphylococcus aureus NCTC 13758 after 18 hrs; type: functional; settings: NCTC 13758, 18 h; outline: as §1
Staphylococcus aureus [38] = experiment: Antibacterial activity against Staphylococcus aureus ATCC 29213 after 18 hrs; type: functional; settings: ATCC 29213, 18 h; outline: as §1
Escherichia hermannii = experiment: Antibacterial activity against Escherichia hermannii 33650 after 18 hrs; type: functional; settings: Atlantibacter hermannii, 33650, 18 h; outline: as §1
Klebsiella pneumoniae [39] = experiment: Antibacterial activity against Klebsiella pneumoniae ATCC 10031 after 18 hrs; type: functional; settings: ATCC 10031, 18 h; outline: as §1
Streptococcus pneumoniae [40] = experiment: Antibacterial activity against Streptococcus pneumoniae ATCC 49619 after 18 hrs; type: functional; settings: ATCC 49619, 18 h; outline: as §2
Escherichia coli [41] = experiment: Antibacterial activity against Escherichia coli ATCC 8739 after 18 hrs; type: functional; settings: ATCC 8739, 18 h; outline: as §1

Measured: MIC

OC[C@H]1O[C@H](Oc2cc(Cl)ccc2Oc2ccc(Cl)cc2Cl)[C@@H](O)[C@@H](O)[C@@H]1O
4 to 8 µg/mL: [7] | [10] | [13]
8 µg/mL: [21] | [27]
> 256 µg/mL: Serratia marcescens | Pseudomonas aeruginosa | Aeromonas hydrophila
256 µg/mL: Enterococcus faecalis [4] | Bacillus cereus | Enterococcus faecium | Enterococcus faecalis [17]
128 µg/mL: Bacillus subtilis | Streptococcus agalactiae | Streptococcus viridans | Cronobacter sakazakii
16 µg/mL: Proteus mirabilis | Escherichia hermannii
4 to 64 µg/mL: Escherichia coli [2] | Escherichia coli [14] | Escherichia coli [15] | Escherichia coli [18] | Escherichia coli [28] | Escherichia coli [34] | Escherichia coli [36] | Escherichia coli [41]
32 µg/mL: Klebsiella aerogenes [11] | [24] | Klebsiella aerogenes [29] | Streptococcus pyogenes | Proteus vulgaris
64 µg/mL: Citrobacter freundii [9] | Streptococcus pneumoniae [26] | Citrobacter freundii [30] | Streptococcus pneumoniae [40]
4 µg/mL: Hafnia alvei | Klebsiella pneumoniae [12] | Klebsiella pneumoniae [39]
2 to 8 µg/mL: Staphylococcus aureus [3] | Staphylococcus aureus [6] | Staphylococcus aureus [8] | Staphylococcus aureus [16] | Staphylococcus aureus [19] | Staphylococcus aureus [20] | Staphylococcus aureus [37] | Staphylococcus aureus [38]
16 to 64 µg/mL: all other assays above
